Measured values taken from ChEMBL document CHEMBL2407008, “Synthesis and biological evaluation of a new series of highly functionalized 7'-homo-anhydrovinblastine derivatives” (J Med Chem, 2013).
The source made the active and inactive calls. No cut-off for these calls is given here.

Experiments:
[1] = Inhibition of sheep brain tubulin polymerization by UV spectrophotometric analysis; set-up: species or system Ovis aries
Summary of the method: (§1)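 Sheep brain tubulin was mixed with compound in DMSO at 0 °C, then warmed to 37 °C. Assembly was followed as optical density at 350 nm. Maximum assembly rate was compared with a drug-free sample, and IC50 was derived from several concentrations. Vinorelbine IC50 was measured the same day on the same tubulin preparation.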

HCT-116 = assay: Cytotoxicity against human HCT116 cells after 72 hrs by resazurin assay; format: functional, cell-based; conditions: HCT-116, 72 h
Summary of the method: (§2)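 Cells were seeded at 2.5 × 10^3/well, cultured 24 h, then given compound in DMSO (<0.1%) at several concentrations for 72 h. Media: RPMI 1640/10% FCS for K562 and HCT116; DMEM/10% FCS for U87-MG; EGM2 with growth factors and 2% FCS for HUVEC. Resazurin was added for 1.5 h and fluorescence read (ex 560/em 590 nm). IC50 is the 50% fluorescence drop versus untreated cells. Run in triplicate.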

HUVEC = assay: Cytotoxicity against HUVEC after 72 hrs by resazurin assay; format: cell-based; conditions: Homo sapiens; summary of the method: as §2
K562 [2] = assay: Cytotoxicity against human K562 cells after 72 hrs by resazurin assay; format: functional, cell-based; conditions: K562, 72 h; summary of the method: as §2
[3] = Cytotoxicity against human U87MG cells after 72 hrs by resazurin assay; format: functional, cell-based, U-87MG ATCC; conditions: U-87 MG; summary of the method: as §2
K562 [4] = assay: Cell cycle arrest in human K562 cells assessed as accumulation at G2/M phase at 50 nM after 24 hrs by propidium iodide staining-based flow cytometric analysis; format: functional
Summary of the method: (§3)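 K562 cells grown in RPMI 1640 with 10% FCS and 1% glutamine, 37 °C, 5% CO2. Exponentially growing cells were exposed for 24 h to compound at two concentrations, or to DMSO. Cells were then harvested, PBS-washed, fixed in cold 70% ethanol (30 min, +4 °C) and held at −20 °C overnight. DNA was stained with propidium iodide plus RNase for 30 min, and the profile was read by flow cytometry.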

K562 [5] = assay: Cell cycle arrest in human K562 cells assessed as accumulation at G2/M phase at >50 nM after 24 hrs by propidium iodide staining-based flow cytometric analysis; format: functional; summary of the method: as §3
[6] = Cell cycle arrest in human U87MG cells assessed as accumulation at G2/M phase at 50 nM after 24 hrs by propidium iodide staining-based flow cytometric analysis; format: functional; conditions: U-87MG ATCC
Summary of the method: (§4)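 U87-MG glioblastoma cells grown in DMEM with 10% FCS and L-glutamine, 37 °C, 5% CO2. Exponentially growing cells were treated for 24 h at two concentrations, or with DMSO. Cells were harvested, dissociated, PBS-washed, fixed in cold 70% ethanol and kept at −20 °C overnight. Staining used propidium iodide with RNase for 30 min, followed by flow-cytometric cell-cycle profiling.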

[7] = Cell cycle arrest in human U87MG cells assessed as accumulation at G2/M phase at >50 nM after 24 hrs by propidium iodide staining-based flow cytometric analysis; format: functional; conditions: U-87MG ATCC; summary of the method: as §4
Ovis aries = species: Ovis aries; assay: Ratio of compound IC50 to vinorelbine IC50 for sheep brain tubulin polymerization; summary of the method: as §1
K562 [8] = assay: Cell cycle arrest in human K562 cells assessed as accumulation at G2/M phase at 10 nM after 24 hrs by propidium iodide staining-based flow cytometric analysis; format: functional; summary of the method: as §3
[9] = Cell cycle arrest in human U87MG cells assessed as accumulation at G2/M phase at >5 nM after 24 hrs by propidium iodide staining-based flow cytometric analysis; format: functional; conditions: U-87MG ATCC; summary of the method: as §4
K562 [10] = assay: Cell cycle arrest in human K562 cells assessed as accumulation at G2/M phase at >10 nM after 24 hrs by propidium iodide staining-based flow cytometric analysis; format: functional; summary of the method: as §3
[11] = Cell cycle arrest in human U87MG cells assessed as accumulation at G2/M phase at 5 nM after 24 hrs by propidium iodide staining-based flow cytometric analysis; format: functional; conditions: U-87MG ATCC; summary of the method: as §4

Compound | IC50 [1] [nM] | IC50 (HCT-116) [nM] | IC50 (HUVEC) [nM] | IC50 (K562 [2]) [nM] | IC50 [3] [nM] | also measured
C=CCNC(=O)[C@@H]1[C@H](C(=O)OC)Cc2c([nH]c3ccccc23)[C@@](C(=O)OC)(c2cc3c(cc2OC)N(C)[C@H]2[C@@](O)(C(=O)OC)[C@H](OC(C)=O)[C@]4(CC)C=CCN5CC[C@]32[C@@H]54)C[C@@H]2C=C(CC)CN1C2 | 4900 | 45 | 25 | 50 | 10 | 
CCOC(=O)/C1=C/N2CC(CC)=C[C@H](C2)C[C@](C(=O)OC)(c2cc3c(cc2OC)N(C)[C@H]2[C@@](O)(C(=O)OC)[C@H](OC(C)=O)[C@]4(CC)C=CCN5CC[C@]32[C@@H]54)c2[nH]c3ccccc3c2C1 | > 100000 |  |  |  |  | 
CCC1=C[C@@H]2CN(C1)/C(C(=O)OC)=C(/C(=O)OC)Cc1c([nH]c3ccccc13)[C@@](C(=O)OC)(c1cc3c(cc1OC)N(C)[C@H]1[C@@](O)(C(=O)OC)[C@H](OC(C)=O)[C@]4(CC)C=CCN5CC[C@]31[C@@H]54)C2 | 6000 | 500 | 100 | 1000 | 700 | 
CCOC(=O)[C@@H]1Cc2c([nH]c3ccccc23)[C@@](C(=O)OC)(c2cc3c(cc2OC)N(C)[C@H]2[C@@](O)(C(=O)OC)[C@H](OC(C)=O)[C@]4(CC)C=CCN5CC[C@]32[C@@H]54)C[C@@H]2C=C(CC)CN(C2)C1 | > 100000 |  |  |  |  | 
CCC1=C[C@@H]2CN(C1)C[C@H](C(=O)OC)Cc1c([nH]c3ccccc13)[C@@](C(=O)OC)(c1cc3c(cc1OC)N(C)[C@H]1[C@@](O)(C(=O)OC)[C@H](OC(C)=O)[C@]4(CC)C=CCN5CC[C@]31[C@@H]54)C2 | 2500 | 18 | 8 | 15 | 7 | Activity (K562 [4]): Active; Activity (K562 [5]): Active; Activity [6]: Active; Activity [7]: Active
CCC1=C[C@@H]2CN(C1)/C(C(=O)NC(C)(C)C)=C(/C(=O)OC)Cc1c([nH]c3ccccc13)[C@@](C(=O)OC)(c1cc3c(cc1OC)N(C)[C@H]1[C@@](O)(C(=O)OC)[C@H](OC(C)=O)[C@]4(CC)C=CCN5CC[C@]31[C@@H]54)C2 | 10400 | 60 | 25 | 50 | 25 | 
CCC1=C[C@@H]2CN(C1)Cc1c([nH]c3ccccc13)[C@@](C(=O)OC)(c1cc3c(cc1OC)N(C)[C@H]1[C@@](O)(C(=O)OC)[C@H](OC(C)=O)[C@]4(CC)C=CCN5CC[C@]31[C@@H]54)C2 [VINORELBINE] | 700 | 35 | 2 | 20 | 2 | 
CCC1=C[C@@H]2CN(C1)/C(C(=O)NCc1ccccc1)=C(/C(=O)OC)Cc1c([nH]c3ccccc13)[C@@](C(=O)OC)(c1cc3c(cc1OC)N(C)[C@H]1[C@@](O)(C(=O)OC)[C@H](OC(C)=O)[C@]4(CC)C=CCN5CC[C@]31[C@@H]54)C2 | 10400 | 250 | 40 | 80 | 10 | 
CCC1=C[C@@H]2CN(C1)[C@H](C(=O)NCc1ccccc1)[C@H](C(=O)OC)Cc1c([nH]c3ccccc13)[C@@](C(=O)OC)(c1cc3c(cc1OC)N(C)[C@H]1[C@@](O)(C(=O)OC)[C@H](OC(C)=O)[C@]4(CC)C=CCN5CC[C@]31[C@@H]54)C2 | 2700 | 200 | 60 | 75 | 70 | 
CCC1=C[C@@H]2CN(/C=C(/C(=O)OCc3ccccc3)Cc3c([nH]c4ccccc34)[C@@](C(=O)OC)(c3cc4c(cc3OC)N(C)[C@H]3[C@@](O)(C(=O)OC)[C@H](OC(C)=O)[C@]5(CC)C=CCN6CC[C@]43[C@@H]65)C2)C1 | > 100000 |  |  |  |  | 
CCC1=C[C@@H]2CN(/C=C(/C(=O)OC)Cc3c([nH]c4ccccc34)[C@@](C(=O)OC)(c3cc4c(cc3OC)N(C)[C@H]3[C@@](O)(C(=O)OC)[C@H](OC(C)=O)[C@]5(CC)C=CCN6CC[C@]43[C@@H]65)C2)C1 | 18000 | 500 | 250 | 500 | 700 | 
CCC1=C[C@@H]2CN(C1)[C@H](C(=O)NC(C)C)[C@H](C(=O)OC)Cc1c([nH]c3ccccc13)[C@@](C(=O)OC)(c1cc3c(cc1OC)N(C)[C@H]1[C@@](O)(C(=O)OC)[C@H](OC(C)=O)[C@]4(CC)C=CCN5CC[C@]31[C@@H]54)C2 | 500 | 100 | 150 | 60 | 20 | Ratio IC50 (Ovis aries): 0.6
CCC1=C[C@@H]2CN(C1)[C@H](C(=O)OC)[C@H](C(=O)OC)Cc1c([nH]c3ccccc13)[C@@](C(=O)OC)(c1cc3c(cc1OC)N(C)[C@H]1[C@@](O)(C(=O)OC)[C@H](OC(C)=O)[C@]4(CC)C=CCN5CC[C@]31[C@@H]54)C2 | 8600 | 6 | 2.5 | 5 | 1.5 | Activity (K562 [8]): Active; Activity [9]: Active; Activity (K562 [10]): Active; Activity [11]: Active
CC[C@]1(O)C[C@@H]2CN(CCc3c([nH]c4ccccc34)[C@@](C(=O)OC)(c3cc4c(cc3OC)N(C)[C@H]3[C@@](O)(C(=O)OC)[C@H](OC(C)=O)[C@]5(CC)C=CCN6CC[C@]43[C@@H]65)C2)C1 [VINBLASTINE] | 2100 | 3.5 | 0.8 | 7 | 1 | 
C=CCNC(=O)/C1=C(\C(=O)OC)Cc2c([nH]c3ccccc23)[C@@](C(=O)OC)(c2cc3c(cc2OC)N(C)[C@H]2[C@@](O)(C(=O)OC)[C@H](OC(C)=O)[C@]4(CC)C=CCN5CC[C@]32[C@@H]54)C[C@@H]2C=C(CC)CN1C2 | 3700 | 1800 | 2000 | 1000 | 3000 | 
CCC1=C[C@@H]2CN(C1)C[C@H](C(=O)OCc1ccccc1)Cc1c([nH]c3ccccc13)[C@@](C(=O)OC)(c1cc3c(cc1OC)N(C)[C@H]1[C@@](O)(C(=O)OC)[C@H](OC(C)=O)[C@]4(CC)C=CCN5CC[C@]31[C@@H]54)C2 | > 100000 |  |  |  |  | 
CCC1=C[C@@H]2CN(C1)[C@H](C(=O)NC(C)(C)C)[C@H](C(=O)OC)Cc1c([nH]c3ccccc13)[C@@](C(=O)OC)(c1cc3c(cc1OC)N(C)[C@H]1[C@@](O)(C(=O)OC)[C@H](OC(C)=O)[C@]4(CC)C=CCN5CC[C@]31[C@@H]54)C2 | 1100 | 300 | 70 | 250 | 80 | Ratio IC50 (Ovis aries): 1.7
CCC1=C[C@@H]2CN(C1)/C(C(=O)NC(C)C)=C(/C(=O)OC)Cc1c([nH]c3ccccc13)[C@@](C(=O)OC)(c1cc3c(cc1OC)N(C)[C@H]1[C@@](O)(C(=O)OC)[C@H](OC(C)=O)[C@]4(CC)C=CCN5CC[C@]31[C@@H]54)C2 | 1600 | 2500 | 700 | 1500 | 350 | Ratio IC50 (Ovis aries): 2
